Data reported in ChEMBL document CHEMBL1126093, “Structural features of substituted purine derivatives compatible with depletion of human O6-alkylguanine-DNA alkyltransferase” (J Med Chem, 1992).
The source made the active and inactive calls. The calls are words filed in the database; no cut-off is given here.

Tests used:
[1] = biological target: T1, Methylated-DNA--protein-cysteine methyltransferase (Homo sapiens) (UniProt P16455); test: Inhibitory activity against alkyl transferase in HT-29 cells; format: cell-based
T1 sequence (whole entry): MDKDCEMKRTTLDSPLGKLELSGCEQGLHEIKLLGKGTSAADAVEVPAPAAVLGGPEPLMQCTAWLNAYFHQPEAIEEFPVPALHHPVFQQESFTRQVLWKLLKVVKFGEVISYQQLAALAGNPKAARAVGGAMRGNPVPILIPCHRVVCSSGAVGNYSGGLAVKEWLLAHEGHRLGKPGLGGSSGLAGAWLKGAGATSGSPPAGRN
Procedure, shortened: (§1)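 HT29 cells plated at 5 × 10⁶ per T75 flask and grown 3 days. Medium then replaced with medium holding increasing derivative concentrations (range 0.05–400 μM where soluble) for 4 h. Cells rinsed with PBS, harvested, frozen at -80 °C, then extracted. AGT activity assayed by O⁶-[³H]methylguanine loss from [³H]methylated DNA. 50% inactivation dose taken from plots; at least duplicates.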

[2] = biological target: T1, Methylated-DNA--protein-cysteine methyltransferase (Homo sapiens); test: In vitro inhibition of human alkyl transferase in HT-29 cell-free extracts.
Procedure, shortened: (§2)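 HT29 crude cell extract incubated 30 min with derivative (0–400 μM, from 100 mM DMSO stocks) in 50 mM Tris-HCl pH 7.5, 0.1 mM EDTA, 5 mM DTT. Remaining AGT activity measured as loss of O⁶-[³H]methylguanine from [³H]methylnitrosourea-methylated calf thymus DNA. Dose for 50% inactivation read from %-activity-remaining vs dose plots; at least duplicates averaged.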

[3] = biological target: T1, Methylated-DNA--protein-cysteine methyltransferase (Homo sapiens); test: Inhibitory activity against alkyl transferase in HT-29 cell-free extracts; inactive; procedure, shortened: as §2
[4] = biological target: T1, Methylated-DNA--protein-cysteine methyltransferase (Homo sapiens); test: The compound was tested for its inhibitory activity against alkyl transferase in HT-29 cells; inactive; format: cell-based; procedure, shortened: as §1

SMILES	ED50 [1] [µM]	ED50 [2] [µM]	ED50 [3]	ED50 [4]
N#CCn1cnc2c(OCc3ccccc3)nc(N)nc21	0.8	13	–	–
Nc1nc(OCc2ccc(Cl)cc2)c2ncn(C3O[C@H](CO)[C@@H](O)[C@H]3O)c2n1 (some centres undefined)	5	10	–	–
C=CCOc1nc(N)nc2nc[nH]c12	4	20	–	–
CCC(O)Cn1cnc2c(OCc3ccccc3)nc(N)nc21 (centres undefined)	2	13	–	–
Cc1ccc(CSc2[nH]c(N)nc3ncnc2-3)cc1	–	–	inactive	–
c1ccc(COc2[nH]cnc3ncnc2-3)cc1	36	85	–	–
COc1nc(N)nc2nc[nH]c12	120	350	–	–
Nc1nc(OCc2ccc(Cl)cc2)c2[nH]cnc2n1	0.08	0.2	–	–
Cc1ccc(COc2nc(N)nc3c2ncn3C2O[C@H](CO)[C@@H](O)[C@H]2O)cc1 (some centres undefined)	3	9	–	–
Nc1nc(OCc2ccccc2)c2c(ncn2CC(=O)O)n1	–	–	–	inactive
Nc1nc(SCc2ccc([N+](=O)[O-])cc2)c2ncn([C@@H]3O[C@H](CO)[C@@H](O)[C@H]3O)c2n1	–	–	inactive	–
Nc1nc(OCc2ccc(F)cc2)c2[nH]cnc2n1	0.05	0.2	–	–
NC(=O)Cn1cnc2c(OCc3ccccc3)nc(N)nc21	7.5	47	–	–

Further lines, results first:

ED50 [1] [µM]	ED50 [2] [µM]	ED50 [3]	ED50 [4]	SMILES
–	–	inactive	–	CCC(O)Cn1cnc2nc(N)nc(OCc3ccccc3)c21 (centres undefined)
0.08	0.2	–	–	Cc1ccc(COc2nc(N)nc3nc[nH]c23)cc1
2	11	–	–	Nc1nc(OCc2ccccc2)c2ncn(C3O[C@H](CO)[C@@H](O)[C@H]3O)c2n1 (some centres undefined)
3	30	–	–	CCOC(=O)Cn1cnc2c(OCc3ccccc3)nc(N)nc21
–	–	inactive	–	Nc1nc(O)c2c(ncn2Cc2ccccc2)n1
–	–	inactive	–	NC(=O)Cn1cnc2nc(N)nc(OCc3ccccc3)c21
–	–	inactive	–	Nc1nc(SCc2ccccc2)c2[nH]cnc2n1
–	157	–	inactive	Nc1nc(OCc2ccccc2)c2ncn(CC(=O)O)c2n1
–	–	inactive	–	N#CCn1cnc2nc(N)nc(OCc3ccccc3)c21
0.5	2	–	–	Nc1nc(OCc2ccccc2)c2ncn([C@H]3C[C@H](O)[C@@H](CO)O3)c2n1
–	–	inactive	–	CCOC(=O)Cn1cnc2nc(N)nc(OCc3ccccc3)c21
